Experiment [1] deals with Rattus norvegicus. Description: In vivo antiinflammatory activity against rats by RPAR(reverse passive Arthus reaction) synovitis method. Details: concentration or dose not given beside the values. The class given is functional. Summed up:
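Lewis rats, oral drug or placebo 1 h before iv BSA (2.28 mg in saline), then intraarticular rabbit anti-BSA (0.54 mg) into one knee and saline into the other, under light anesthesia. Second oral dose at 3 h; the total of both doses is the calculated dose. About 17 h after induction, subpatellar tissue with synovium is excised and weighed. Response is antibody-minus-saline knee weight, tested by analysis of variance.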

Experiment [2] addresses T1, Polyunsaturated fatty acid 5-lipoxygenase (Rattus norvegicus) (UniProt P12527).
T1 sequence (whole entry): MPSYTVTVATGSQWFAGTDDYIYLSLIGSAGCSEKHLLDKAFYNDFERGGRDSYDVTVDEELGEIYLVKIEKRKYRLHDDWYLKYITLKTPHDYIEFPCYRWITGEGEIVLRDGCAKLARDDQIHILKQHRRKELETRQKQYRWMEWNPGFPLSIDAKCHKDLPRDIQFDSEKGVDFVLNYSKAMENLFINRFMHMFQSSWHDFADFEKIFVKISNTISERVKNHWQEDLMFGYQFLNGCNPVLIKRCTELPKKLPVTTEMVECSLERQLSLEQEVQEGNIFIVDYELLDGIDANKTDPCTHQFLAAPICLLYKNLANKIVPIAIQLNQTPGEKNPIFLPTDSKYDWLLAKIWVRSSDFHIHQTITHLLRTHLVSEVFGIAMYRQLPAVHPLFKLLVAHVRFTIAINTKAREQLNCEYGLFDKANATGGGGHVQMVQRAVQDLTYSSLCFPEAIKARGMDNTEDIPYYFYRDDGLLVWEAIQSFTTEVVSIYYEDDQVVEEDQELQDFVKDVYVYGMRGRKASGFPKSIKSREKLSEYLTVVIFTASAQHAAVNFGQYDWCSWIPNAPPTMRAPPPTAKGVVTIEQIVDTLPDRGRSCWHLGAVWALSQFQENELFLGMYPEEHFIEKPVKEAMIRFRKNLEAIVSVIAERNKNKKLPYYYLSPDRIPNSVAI
Description: In vitro inhibitory activity against Lipoxygenase in rat neutrophils at a dose of 50 uM. Summed up:
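Neutrophils come from the 4 h pleural exudate of male Wistar-Lewis rats given iv BSA plus intrapleural rabbit anti-BSA IgG. Cells are washed, red cells lysed with NH4Cl, and resuspended at about 5×10^6 cells/0.1 mL in Tris pH 7.4 with NaCl and 1 mM CaCl2. Cells are preincubated with compound 4 min at room temperature.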

For experiment [3], the target named is Cyclooxygenase (Rattus norvegicus) (UniProt P35355+Q63921). Description: In vitro inhibitory activity against Prostaglandin G/H synthase in rat neutrophils at a dose of 50 uM.
For experiment [4], the system named is Rattus norvegicus. Description: Tested in vivo for antiinflammatory activity against chronic adjuvant arthritic rat by prophylactic inhibition 1 degree paw after peroral administration of 10 mg/kg of dose. The experiment is classed as functional. The settings on record: route oral. Summed up: (§1)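 Prophylactic regimen, rats. Adjuvant is heat-killed Mycobacterium tuberculosis ground to a fine powder in paraffin oil (6 mg/mL); 0.1 mL is injected into the left hind paw. Oral drug is given 1 h before adjuvant challenge, then for 21 consecutive days; controls receive methyl cellulose. Left (1°) and right (2°) hind paw volumes are measured by plethysmograph.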

The subject of experiment [5] is Rattus norvegicus. Description: Tested in vivo for antiinflammatory activity against chronic adjuvant arthritic rat by prophylactic inhibition 2 degree paw after peroral administration of 10 mg/kg of dose. The experiment is classed as functional. Conditions: route oral. The method in brief:
as §1

Structures are written as SMILES. Where “and” joins values, the source holds several entries; their conditions need not be identical. Identical values can stand only once.

Turning to `CCCc1c(OC)n2c3c(=O)n(C)c(=O)n(C)c3nc2n(Cc2ccccc2)c1=O`, the Inhibition (commonly the share of the control response that was lost under treatment) in experiment [1] came out at 17%.
Turning to `Cn1c(=O)c2c(nc3n(Cc4ccccc4)c(O)c(C4C=CCCC4)c(=O)n23)n(C)c1=O` (stereo unspecified), the inhibition (as a rule, the percentage by which the read-out fell short of the control) is 25% and 38% in experiment [2]; 17% in experiment [3]. Besides, the inhibition in vivo (in general, the change of the read-out against control, counted positive when it falls) at 10 mg/kg came to 8% in experiment [4] and 2% in experiment [5]. The same compound came in with an Inhibition in experiment [1] of 25%.
In experiment [1], `CCCc1c(O)n(-c2ccc(F)cc2)c2nc3c(c(=O)n(C)c(=O)n3C)n2c1=O` had an Inhibition of 27%.
For `CCS(=O)(=O)CCc1c(O)n(Cc2ccccc2)c2nc3c(c(=O)n(C)c(=O)n3C)n2c1=O`, the Inhibition in experiment [1] is 6%.
The same measure, in the same setting: in the case of `CCO/C(O)=c1\c(=O)n(Cc2ccccc2)c2nc3c(c(=O)n(C)c(=O)n3C)n2c1=O` it was 0%.
Consider `CCCCc1c(O)n(Cc2ccc(Cl)c(Cl)c2)c2nc3c(c(=O)n(C)c(=O)n3C)n2c1=O`, for which the inhibition in vivo at 10 mg/kg in experiment [4] turned out to be 0%; in experiment [5], 17%. The Inhibition in experiment [1] came to 33%.
As for `CC(C)c1c(O)n(Cc2ccccc2)c2nc3c(c(=O)n(C)c(=O)n3C)n2c1=O`, the Inhibition in experiment [1] was determined as 0%.
Compound `CCCCn1c(=O)c2c(nc3n(Cc4ccccc4)c(O)c(C)c(=O)n23)n(CCCC)c1=O` showed an Inhibition in experiment [1] of 27%.
For `Cc1c(O)n(Cc2ccc(Cl)cc2)c2nc3c(c(=O)n(C)c(=O)n3C)n2c1=O`, the Inhibition in experiment [1] turned out to be 28%.
Compound `Cc1c(O)n(CCc2ccccc2)c2nc3c(c(=O)n(C)c(=O)n3C)n2c1=O` displayed an Inhibition in experiment [1] of 14%.
In the case of `CCCc1c(O)n(CCc2ccccc2)c2nc3c(c(=O)n(C)c(=O)n3C)n2c1=O`, the inhibition in vivo at 10 mg/kg amounted to 14% in experiment [4] and 38% in experiment [5]. In experiment [1], this compound yielded an Inhibition of 27%.
In turn, `Cc1c(O)n(-c2ccccc2)c2nc3c(c(=O)n(C)c(=O)n3C)n2c1=O` gave an Inhibition in experiment [1] of 14%.
Regarding `CCCCc1c(O)n(-c2ccccc2)c2nc3c(c(=O)n(C)c(=O)n3C)n2c1=O`, the Inhibition in experiment [1] is reported as 11%.
On the same count and under the same terms, the figure for `CC[S+]([O-])CCc1c(O)n(Cc2ccccc2)c2nc3c(c(=O)n(C)c(=O)n3C)n2c1=O` (stereo unspecified) is 0%.
Regarding `C#CCc1c(O)n(Cc2ccccc2)c2nc3c(c(=O)n(C)c(=O)n3C)n2c1=O`, the inhibition in experiment [2] was 11% and 7%; in experiment [3] it was 9%. The inhibition in vivo at 10 mg/kg in experiment [4] is 6%; in experiment [5], 27%. This compound returned an Inhibition in experiment [1] of 27%.
As for `CCSCCc1c(O)n(Cc2ccccc2)c2nc3c(c(=O)n(C)c(=O)n3C)n2c1=O`, the Inhibition in experiment [1] is given as 0%.
In experiment [1], `Cn1c(=O)c2c(nc3n(Cc4ccccc4)c(O)c(Cc4ccccc4)c(=O)n23)n(C)c1=O` showed an Inhibition of 16%.
`CN(C)CCc1c(O)n(Cc2ccccc2)c2nc3c(c(=O)n(C)c(=O)n3C)n2c1=O` registered an Inhibition in experiment [1] of 0%.
Consider `CCCCCCn1c(O)c(CCC)c(=O)n2c3c(=O)n(C)c(=O)n(C)c3nc12`, for which the results for the inhibition in vivo at 10 mg/kg in experiment [4] and in experiment [5] were 28% and 43%, respectively. Also, in experiment [1], the Inhibition is 37%.
In experiment [1], `CCCCc1c(O)n(Cc2ccc(F)cc2)c2nc3c(c(=O)n(CCCC)c(=O)n3CCCC)n2c1=O` had an Inhibition of 6%.
`CCCCc1c(O)n(Cc2ccc(Cl)cc2)c2nc3c(c(=O)n(C)c(=O)n3C)n2c1=O` registered an Inhibition in experiment [1] of 16%.
Regarding `Cn1c(=O)c2c(nc3n(Cc4ccccc4)c(O)c(N)c(=O)n23)n(C)c1=O`, in experiment [1], the Inhibition came to 11%.
As to `COc1ccc(Cn2c(O)c(CC=C(C)C)c(=O)n3c4c(=O)n(C)c(=O)n(C)c4nc23)cc1`, the inhibition in experiment [2] was 0% and 15%; in experiment [3], 73%. Further, the Inhibition in experiment [1] was found to be 10%.
Turning to `CCCCC1C(=O)N(Cc2ccccc2)c2nc3nccnc3n2C1=O` (stereo unspecified), the figures for the inhibition in vivo at 10 mg/kg in experiment [4] and in experiment [5] were 0% and 8%, respectively. For the same compound, in experiment [1], the Inhibition amounted to 15%.
In experiment [1], `CC(C)Cc1c(O)n(Cc2ccccc2)c2nc3c(c(=O)n(C)c(=O)n3C)n2c1=O` returned an Inhibition of 17%.
The same measure, in the same setting: in the case of `Cn1c(=O)c2c(nc3n(Cc4ccccc4)c(O)c(CCO)c(=O)n23)n(C)c1=O` it was 17%.
Compound `CC(C)Cc1c(O)n(-c2ccccc2)c2nc3c(c(=O)n(C)c(=O)n3C)n2c1=O` displayed an Inhibition in experiment [1] of 16%.
`COC(=O)Cc1c(O)n(Cc2ccccc2)c2nc3c(c(=O)n(C)c(=O)n3C)n2c1=O`: in experiment [1], the Inhibition turned out to be 14%.
Take `CCOCCc1c(O)n(Cc2ccccc2)c2nc3c(c(=O)n(C)c(=O)n3C)n2c1=O`: the Inhibition in experiment [1] was 8%.
Regarding `CCCCc1c(O)n(-c2ccc(F)cc2)c2nc3c(c(=O)n(C)c(=O)n3C)n2c1=O`, the inhibition in vivo at 10 mg/kg in experiment [4] worked out at 29%; in experiment [5] it was 35%. In addition, the Inhibition in experiment [1] amounted to 26%.
`CCCCn1c(=O)c2c(nc3n(Cc4ccc(OC)cc4)c(O)c(CCC)c(=O)n23)n(CCCC)c1=O` returned an Inhibition in experiment [1] of 5%.
In the case of `CCCCC1C(=O)N(Cc2ccccc2)c2nc3ncncc3n2C1=O` (stereo unspecified), the inhibition in vivo at 10 mg/kg in experiment [4] was determined as 0%; in experiment [5] it was 26%. For the same compound, in experiment [1], the Inhibition was determined as 21%.
On to `Cn1c(=O)c2c(nc3n(Cc4ccccc4)c(O)cc(=O)n23)n(C)c1=O`, for which the Inhibition in experiment [1] worked out at 11%.
Regarding `CCCc1c(O)n(Cc2ccccn2)c2nc3c(c(=O)n(C)c(=O)n3C)n2c1=O`, the Inhibition in experiment [1] was determined as 17%.
In experiment [1], `Cn1c(=O)c2c(nc3n(Cc4ccccc4)c(O)c(CC(=O)O)c(=O)n23)n(C)c1=O` had an Inhibition of 11%.
The compound `CC(=O)Nc1c(O)n(Cc2ccccc2)c2nc3c(c(=O)n(C)c(=O)n3C)n2c1=O` returned an Inhibition in experiment [1] of 20%.
In turn, `CCCCc1c(O)n(Cc2ccccc2)c2nccn2c1=O` had an Inhibition in experiment [1] of 17%.
Take `CCCc1c(O)n(Cc2ccc(Cl)cc2)c2nc3c(c(=O)n(C)c(=O)n3C)n2c1=O`: the Inhibition in experiment [1] was determined as 53%.
`CCCCn1c(=O)c2c(nc3n(Cc4cccs4)c(O)c(CCC)c(=O)n23)n(CCCC)c1=O`: the Inhibition in experiment [1] is 14%.
With `CC(C)c1c(O)n(CCc2ccccc2)c2nc3c(c(=O)n(C)c(=O)n3C)n2c1=O`, the Inhibition in experiment [1] is listed as 17%.
Take `CCCCC1C(=O)N(Cc2ccccc2)c2nc3ccccc3n2C1=O` (stereo unspecified): in experiment [1], the Inhibition was found to be 0%.
Same read-out and setting: the figure for `CCCc1c(O)n(Cc2ccc(OC)cc2)c2nc3c(c(=O)n(C)c(=O)n3C)n2c1=O` is 11%.
The same measure, in the same setting: in the case of `CCCCn1c(=O)c2c(nc3n(Cc4ccccc4)c(O)c(CCC)c(=O)n23)n(CCCC)c1=O` it was 12%; in that of `CC(=O)OCCc1c(O)n(Cc2ccccc2)c2nc3c(c(=O)n(C)c(=O)n3C)n2c1=O`, 1%; in that of `Cc1c(O)n(Cc2ccc(F)cc2)c2nc3c(c(=O)n(C)c(=O)n3C)n2c1=O`, 36%.
On the same count and under the same terms, the figure for `CCCc1c(O)n(-c2ccccc2)c2nc3c(c(=O)n(C)c(=O)n3C)n2c1=O` is 11%; for `Cc1c(O)n(Cc2ccccc2)c2nc3c(c(=O)n(C)c(=O)n3C)n2c1=O` it is 8%.
In the case of `CCCCn1c(=O)c2c(nc3n(Cc4ccc(F)cc4)c(O)c(CCC)c(=O)n23)n(CCCC)c1=O`, in experiment [1], the Inhibition is 8%.
Regarding `Cn1c(=O)c2c(nc3n(Cc4ccc(F)cc4)c(O)c(Cc4ccccc4)c(=O)n23)n(C)c1=O`, the Inhibition in experiment [1] was 10%.
For `CCCCc1c(O)n(CC2CCCCC2)c2nc3c(c(=O)n(C)c(=O)n3C)n2c1=O`, the inhibition in vivo at 10 mg/kg in experiment [4] was determined as 11%; in experiment [5], 34%. Moreover, the Inhibition in experiment [1] is 25%.
The like results for `CCCc1c(O)n(Cc2cccs2)c2nc3c(c(=O)n(C)c(=O)n3C)n2c1=O` were, in that order, 20%, 9% and 9%.
Turning to `CCCCc1c(O)n(Cc2ccc(Cl)cc2Cl)c2nc3c(c(=O)n(C)c(=O)n3C)n2c1=O`, the inhibition in vivo at 10 mg/kg in experiment [4] stood at 0%; in experiment [5], 29%. In addition, in experiment [1], the Inhibition was found to be 31%.
The compound `CCCCn1c(=O)c2c(nc3n(CCc4ccccc4)c(O)c(CCC)c(=O)n23)n(CCCC)c1=O` gave an Inhibition in experiment [1] of 0%.

The values are drawn from ChEMBL document CHEMBL1123282, “Antiinflammatory activity of substituted 6-hydroxypyrimido[2,1-f]purine-2,4,8(1H,3H,9H)-triones. Atypical nonsteroidal antiinflammatory agents” (J Med Chem, 1986).
